Only some compounds are listed: those with a hit (about 3% of all), similar ones and a draw of the others.
SENP1 FRET inh – blocks the human SENP1 SUMO protease catalytic domain. Q9P0U3. recombinant SENP1 catalytic domain, CyPet-SUMO1-YPet FRET cleavage. inhibition, % at 10 µM. 360,000 tested, 0.21% active. AID 624204;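 active = inhibition at least 30% at 10 µM, raw YFP signal under a set limit, fluorescence ratio 0.5 to 1.5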;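 note: 0% = enzyme with DMSO and 100% = no enzyme wells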
Target sequence (Q9P0U3 419-644 limits assumed): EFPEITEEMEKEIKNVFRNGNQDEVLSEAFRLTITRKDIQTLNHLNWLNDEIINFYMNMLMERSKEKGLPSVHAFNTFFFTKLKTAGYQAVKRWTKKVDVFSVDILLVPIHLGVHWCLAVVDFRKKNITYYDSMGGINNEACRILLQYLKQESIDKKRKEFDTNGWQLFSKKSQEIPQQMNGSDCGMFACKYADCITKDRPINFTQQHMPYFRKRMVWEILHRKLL
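system = hSENP1 catalytic domain, recombinant | reagent = SFCypet-SUMO1-SFYpet substrate at 25 nM | doses = one dose per compound, 10 µM, 0.5% DMSO | incubation = enzyme reaction for 50 min at room temperature, dark | measured by = FRET, CFP and YFP emission | controls = no-enzyme low, enzyme-DMSO high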
HNF4A DNA FP – change in binding of human HNF4 alpha to DNA. P41235. HNF4a-FITC DNA binding, fluorescence polarization, 1 h. activity change, % at 10 µM. 360,000 tested, 0.3% active. AID 1224865; in the data active = activity change above about 30%, passing the limit was not always enough
Myeloid diff 2 – compounds promoting myeloid differentiation | ER-HoxA9 myeloid progenitors, lysozyme-GFP differentiation, flow cytometry | calls only at 10 µM | 360,000 tested, 1% active;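 active = normalized GFP-positive differentiation at or above the plate's own cutoff, the solvent-only control mean plus 3 SD; inconclusive = no clear call, values can overlap the other calls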;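 note: cells exposed to compound for four days before flow analysis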
Cardio protect – myocardial damage modulation in H9c2 cells. H9c2 cardiomyocytes, H2O2 injury protection, ATPLite, 2 h. protection from H2O2 cell death, % at 20 µM. 360,000 tested, 0.63% active. AID 588492;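 active = compounds giving at least 50% protection of heart cells from peroxide-induced death in the single-dose screen, raw or plate-pattern-corrected value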;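 note: 0% = DMSO wells with peroxide and 100% = DMSO wells without peroxide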
DSG3 Ab inh – human desmoglein-3 autoantibody binding inhibition; P32926; DSG3-coupled beads, scFv-anti-DSG3-GFP binding, flow cytometry; stronger effect = lower value; binding (percent of control), % at 10 µM; 310,000 tested, 0.48% active; AID 588358;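 active = binding more than 3 SD below its plate's average and above zero; inconclusive = below that plate limit but binding exactly zero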;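 note: hits lower antibody fragment binding to DSG3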
Exocytosis inh – lytic granule exocytosis inhibition. 360,000 tested, 0.66% active. TALL-104 LAMP-1 surface exposure, flow cytometry; cells stimulated with thapsigargin and PMA. inhibition, % at 10 µM;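 active = inhibition above about 55%, limit read from the data; inconclusive = no clear call, values can overlap the other calls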
Starred values were filed as active, the others as inactive; i = inactive; ? = inconclusive; / = no result given; + = active, no number.

SMILES	SENP1 FRET inh	HNF4A DNA FP	Myeloid diff 2	Cardio protect	DSG3 Ab inh	Exocytosis inh
COc1ccccc1N1CCN(C(=O)c2cccc(S(=O)(=O)Nc3ccccc3F)c2)CC1	0	2	i	2	104	-1
NS(=O)(=O)c1ccc(-c2ccc(/C=N/NC(=O)c3ccc([N+](=O)[O-])cc3)o2)cc1	4	-3	i	0	75*	-1
CN(CCc1ccccc1)C(=O)c1ccc(NC(=O)Cc2ccc(NC(=O)C3CCCN(C(=O)CCc4ccccc4)C3)cc2)cc1 (centres undefined)	-2	5	i	-22	104	4
Cc1ccc2c(CC(=O)NCc3ccco3)coc2c1C	-4	3	+	0	114	4
CC(=O)Nc1sc2c(c1C#N)CC(C)(C)NC2(C)C	1	-5	+	5	103	-3
CN(C)Cc1c(C(=O)N/N=C/c2ccncc2)nnn1-c1nonc1N	2	-1	i	4	91	7
O=c1[nH]c(=O)n([C@H]2C[C@H](O)[C@@H](CO)O2)cc1C(F)(F)F	-5	0	+	25	92	3
CCOC(=O)C1CCN(c2cc3c(cc2NC(=O)c2ccc(OC)c(OC)c2)n(C)c(=O)n3C)CC1	-4	5	i	54*	101	41
NC(=S)c1csc(CCNC(=O)c2ccccc2)n1	0	2	i	-1	95	-4
Cc1ccccc1-c1cnc(C(O)c2c(C)cccc2C)[nH]1 (centres undefined)	0	0	i	-1	/	0
CC(C)C[C@H]1CNC(=S)N1C[C@H]1CCCN1C[C@H](Cc1ccccc1)N1C[C@H](Cc2ccc(O)cc2)N(CC2CCCCCC2)C1=S	-2	3	+	-16	/	22
O=C(CNC(=O)c1ccc(Br)cc1)N=Nc1c(O)[nH]c2ccc([N+](=O)[O-])cc12	4	0	?	7	35*	-16
CN1CCc2cc(O)c(O)cc2C(c2ccccc2)C1 (centres undefined)	-1	6	i	54*	119	-4
CCOC(=O)C1CCN(c2nc3c(C)cccn3c(=O)c2/C=C(\C#N)S(=O)(=O)c2ccccc2)CC1	-36	6	i	11	/	84*
Cc1cccc(CN2C(=O)/C(=C\c3ccc(C(=O)NCCCN4CCN(C)CC4)cc3)Oc3ccccc32)c1	-43	2	i	-14	141	35
Cc1cc(C)c(NC(=O)C2CCCO2)c(C)c1NC(=O)C1CCCO1 (centres undefined)	-1	-2	i	-4	105	0
CC(Oc1ccc(C#N)cc1)C(=O)c1ccc(F)c(F)c1 (centres undefined)	3	2	i	-1	105	0
Cc1cc2c(SCC(=O)Nc3cccc(O)c3)ncnc2s1	-28	-20	+	-2	376	8
O=C(O)c1cc(-c2ccc3c(c2)OCO3)nc2ccc(Br)cc12	-3	-5	i	-16	33*	-2
CCOC(=O)N1CCC(N2Cc3cccc(C(=O)Nc4ccc(OC)c(OC)c4)c3C2=O)CC1	2	3	i	50*	101	0
CC(C)(CO)Nc1nc(Cl)nc(NC2CCCCC2)n1	0	3	i	3	105	12
CCOc1ccccc1N(C(=O)c1snc(C(N)=O)c1N)C(C(=O)NC1CCCC1)c1cccs1 (centres undefined)	-25	-1	i	2	108	74*
O=C1NC[C@H](CC2CCCCC2)N(CCc2cc(C(F)(F)F)cc(C(F)(F)F)c2)C1=O	-1	-2	i	/	/	16
C[C@H](NC(=O)c1nc[nH]c1C(=O)NCC(=O)OCc1ccccc1)C(=O)OCc1ccccc1	3	2	i	77*	98	21
CCOc1ccc(S(=O)(=O)N(C)C)cc1-c1nc2c(C(C)(C)C)nn(C)c2c(=O)[nH]1	3	3	i	21	105	-5
SMILES	SENP1 FRET inh	HNF4A DNA FP	Myeloid diff 2	Cardio protect	DSG3 Ab inh	Exocytosis inh
COc1ccc(NC(=O)COC(=O)c2c3c(nc4ccccc24)CCCC3)cc1	-1	0	i	14	/	0
O=C1C(Nc2ccccc2)=C/C(=N/S(=O)(=O)c2cccs2)c2ccccc21	2	0	?	-10	106	75*
CC(=O)Nc1cccc(NC(=O)Cc2cccs2)c1	0	0	i	0	91	10
Cc1nc([N+](=O)[O-])cn1CC(O)c1ccc(F)cc1 (centres undefined)	2	2	i	-2	112	-3
CCN(CC)C(=O)C1=C(C)N(CCC2=CCCCC2)C(=O)C(CC(=O)NCCCCc2ccccc2)C1 (centres undefined)	3	0	i	2	99	2
CC(=O)C1CCCN(C(=O)c2ccc3nc(Cc4cccc(Cl)c4)oc3c2)C1 (centres undefined)	-1	-1	i	-1	118	-7
COc1cc(S(=O)(=O)N(Cc2ccco2)C2CCCC2)ccc1-n1cnnn1	1	2	i	3	102	-1
CC(=O)N1CCN(c2ccc(NC(=O)C(c3ccccc3)c3ccccc3)cc2)CC1	1	0	i	-1	38*	-8
COc1ccccc1Nc1nn2c(=O)c3ccc(C(=O)NCc4cccnc4)cc3nc2s1	5	90*	?	3	94	-2
Cc1ccc(CNC(=O)CCC(=O)Nc2nnc(C3CCCCC3)s2)cc1	1	4	i	-5	/	12
COc1ccc2c(c1)-c1c(sn(-c3ccc(OC)c(OC)c3)c1=S)C(C)(C)N2	3	-1	i	6	100	66*
Cc1cccc(C)c1NC(=O)C(c1ccccc1F)n1c(=O)c(-c2ccco2)nc2ccccc21 (centres undefined)	-44	45*	i	/	/	-2
Cc1cccc(Nc2nc(N)nc(CCl)n2)c1	-1	-1	i	4	112	70*
Cc1ccc(CCNC(=O)C2CCN(S(=O)(=O)c3ccc4c(c3)CCC(=O)N4)CC2)cc1	4	4	i	1	77*	-7
COc1cc([N+](=O)[O-])cc2sc(NC(C)=O)nc12	-17	-2	i	0	101	-2
CC(NC(C(=O)c1ccccc1)c1ccccc1)c1ccccc1 (centres undefined)	4	0	i	-10	/	1
NCC(O)CN1CCN(Cc2ccccc2)CC1 (centres undefined)	2	-1	i	-1	95	14
Cn1c(=O)c2ncn(C)c2n(C)c1=O	2	0	i	-1	126	2
COc1ccc(CNC(=O)COC(=O)C(CCSC)NC(=O)c2ccco2)cc1OC (centres undefined)	1	1	i	-5	105	-12
COc1ccc(-c2cc(C)no2)cc1S(=O)(=O)N1CCOc2ccc(C)cc21	1	6	i	-2	/	-3
